This note sets out measurements from PMC3525873 (British Journal of Pharmacology, 2012).

Bounds are passed on as bounds.

Common to all, as to type: cell-based
In assay [1] the target is T1, TRPC3 (Homo sapiens, UniProt Q13507).
T1 sequence (Q13507 74-921 limits assumed): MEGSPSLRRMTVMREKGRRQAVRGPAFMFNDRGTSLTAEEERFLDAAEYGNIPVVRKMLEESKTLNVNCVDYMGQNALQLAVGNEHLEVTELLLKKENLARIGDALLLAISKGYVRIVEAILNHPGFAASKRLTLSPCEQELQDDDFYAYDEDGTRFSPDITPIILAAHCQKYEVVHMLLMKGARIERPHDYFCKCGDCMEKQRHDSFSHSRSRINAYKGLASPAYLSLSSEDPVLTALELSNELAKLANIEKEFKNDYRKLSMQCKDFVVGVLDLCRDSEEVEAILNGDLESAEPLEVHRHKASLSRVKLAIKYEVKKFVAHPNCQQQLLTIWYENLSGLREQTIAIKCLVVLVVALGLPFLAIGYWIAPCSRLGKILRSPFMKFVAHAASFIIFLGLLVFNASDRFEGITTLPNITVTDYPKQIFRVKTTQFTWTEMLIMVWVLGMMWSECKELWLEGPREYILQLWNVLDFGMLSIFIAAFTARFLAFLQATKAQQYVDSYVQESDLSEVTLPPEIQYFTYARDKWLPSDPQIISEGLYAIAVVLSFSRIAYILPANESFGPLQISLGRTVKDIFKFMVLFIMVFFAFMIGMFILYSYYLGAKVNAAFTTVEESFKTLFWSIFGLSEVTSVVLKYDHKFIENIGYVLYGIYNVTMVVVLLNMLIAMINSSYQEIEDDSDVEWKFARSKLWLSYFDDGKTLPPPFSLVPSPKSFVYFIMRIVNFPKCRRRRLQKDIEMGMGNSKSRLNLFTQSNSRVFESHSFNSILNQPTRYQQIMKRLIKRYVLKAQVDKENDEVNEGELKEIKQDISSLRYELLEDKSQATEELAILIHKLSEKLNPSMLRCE
The experiment in a line: Patch-clamp of TRPC3 currents in HEK293 cells transiently expressing TRPC3. Background: Patch clamp records ionic current or voltage across a cell membrane.

The subject of a further assay is RBL-2H3 cells. The experiment in a line: Degranulation assay. The note with it: ionomycin 0.4 μM. The gist of the method:
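RBL-2H3 cells grown to confluency, washed in RBL-2H3 buffer with 2 mM CaCl2, all incubations at 37°C. Test compound (3 or 10 μM) for 15 min, then ionomycin 0.4 μM final for 30 min. Stopped with 0.4 M glycine (pH 10.7), A405 read. Untreated and 2% triton-lysed cells served as basal/maximal references. n = 3 passages.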

The target of a further assay is T2, TRPC4beta (Homo sapiens, UniProt Q9UBN4).
T2 sequence (Q9UBN4 1-893 isoform Q9UBN4-2): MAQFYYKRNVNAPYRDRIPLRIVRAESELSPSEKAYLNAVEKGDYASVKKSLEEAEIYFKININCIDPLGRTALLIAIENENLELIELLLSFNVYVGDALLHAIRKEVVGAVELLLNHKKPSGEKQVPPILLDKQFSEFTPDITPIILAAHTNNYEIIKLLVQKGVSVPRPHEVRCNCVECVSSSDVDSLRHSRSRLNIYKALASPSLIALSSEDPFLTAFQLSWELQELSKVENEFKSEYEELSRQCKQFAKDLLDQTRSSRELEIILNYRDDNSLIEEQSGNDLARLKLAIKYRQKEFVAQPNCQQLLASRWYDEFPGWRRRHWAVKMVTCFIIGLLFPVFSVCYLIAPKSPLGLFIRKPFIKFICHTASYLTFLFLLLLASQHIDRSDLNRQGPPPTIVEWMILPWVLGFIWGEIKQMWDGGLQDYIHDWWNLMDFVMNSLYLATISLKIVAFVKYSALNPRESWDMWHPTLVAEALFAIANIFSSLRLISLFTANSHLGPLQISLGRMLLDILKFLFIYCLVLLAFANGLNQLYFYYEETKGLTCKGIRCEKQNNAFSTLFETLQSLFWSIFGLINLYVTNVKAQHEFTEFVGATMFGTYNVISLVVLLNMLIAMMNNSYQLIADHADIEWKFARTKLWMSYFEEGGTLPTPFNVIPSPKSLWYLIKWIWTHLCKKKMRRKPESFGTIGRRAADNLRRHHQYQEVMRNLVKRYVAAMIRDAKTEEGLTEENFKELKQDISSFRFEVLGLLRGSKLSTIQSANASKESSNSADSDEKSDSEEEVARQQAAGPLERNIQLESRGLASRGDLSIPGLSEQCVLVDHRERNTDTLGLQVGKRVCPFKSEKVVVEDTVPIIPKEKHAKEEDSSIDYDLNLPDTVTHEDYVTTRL
Put plainly: Fura-2 Ca2+ entry in HEK293 cells overexpressing TRPC4beta-YFP.

Assay [2] concerns the target T1, TRPC3. The note with it: TRPC3 ROCE vs RBL-2H3 SOCE.

For orientation: IC50 means the point on the concentration scale where inhibition reaches its midpoint.

For `O=C(Nc1ccc(-n2nc(C(F)(F)F)cc2C(F)(F)F)cc1)c1ccncc1F` [Pyr6, N-(4-(3,5-bis(trifluoromethyl)-1H-pyrazole-1-yl)phenyl)-3-fluoroisonicotinamide], the TRPC3 currents remaining on TRPC3 [1] (3 μM, percent of control) is reported as 52%. Moreover, the “Effect on ionomycin-initiated degranulation” value in the assay on RBL-2H3 cells (3 μM) is “substantially reduced degranulation”; with RBL-2H3 cells (10 μM) it was “suppressed responses down to basal levels”. Also, the IC50 against TRPC4beta is greater than 10 µM.

As to `Cc1ccc(S(=O)(=O)Nc2ccc(-n3nc(C(F)(F)F)cc3C(F)(F)F)cc2)cc1` [Pyr10, N-(4-(3,5-bis(trifluoromethyl)-1H-pyrazole-1-yl)phenyl)-4-methylbenzenesulfonamide], the “Selectivity for TRPC3-ROCE as compared with the SOCE model, orders of magnitude” value on TRPC3 [2] is reported as 1.25 OM. Besides, the “Selectivity for TRPC3-ROCE as compared with the SOCE model” value at TRPC3 [2] (ratio of IC50 values) stood at 18 fold. In addition, the “Effect on TRPC3 Ca2+ entry-mediating conductance” value at TRPC3 [1] (3 μM pre-incubation, carbachol) was “eliminated TRPC3 currents”. Further, the “Effect on OAG-induced TRPC3 membrane currents” value on TRPC3 [1] (3 μM, OAG 100 μM) is “potently blocks DAG-mediated TRPC3 membrane currents”. The compound further registered an IC50 against TRPC4beta greater than 10 µM.
